The text below walks through data of ChEMBL document CHEMBL3745707 (Bioorg Med Chem, 2016).

Activity calls are given as the source filed them. No cut-off for these calls is given here.

Assay [1] has as its target T1, Tubulin (Bos taurus) (UniProt Q6B856+Q862L2+Q862F3). The experiment in a line: Inhibition of bovine MAP rich tubulin polymerization at 10 uM measured every 2 mins for 30 mins by UV-visible spectrophotometric analysis. The class given is protein assay. Summed up: (§1)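 MAP-rich bovine tubulin at 1.5 mg/mL in 80 mM PIPES pH 6.9, 1 mM GTP, 0.5 mM EGTA, 2 mM MgCl₂. Briefly preincubated with agent or DMSO, then polymerized at 37 °C in a spectrophotometer. Absorbance recorded every 2 min for 30 min; n = 3.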

The nature of assay [2]: cells. The class given is functional. Particulars: Homo sapiens, MIA PaCa-2, 72 h.
Assay [3] relates to U2OS. Nature of the assay: cells. The class given is functional. Conditions: Homo sapiens, 72 h.
Assay [4] can be described thus: cells. The class given is functional. Particulars: Homo sapiens, COLO 205, 72 h.
The next assay has as its system SK-MEL-28. The experiment in a line: cells. The class given is functional. Particulars: Homo sapiens, SK-MEL-28, 72 h.
The test system of the next assay is A549. Nature of the assay: cells. Particulars: Homo sapiens, A549, 72 h. The class given is functional.
In assay [5] the target is T2, Serine/threonine-protein kinase PLK2 (Homo sapiens, UniProt Q9NYY3). The experiment in a line: Inhibition of human recombinant PLK2 using recombinant dephosphorylated bovine alpha- casein as substrate after 30 mins by scintillation counting analysis in presence of gamma-32P-ATP.
Target sequence in this assay (Q9NYY3 whole entry): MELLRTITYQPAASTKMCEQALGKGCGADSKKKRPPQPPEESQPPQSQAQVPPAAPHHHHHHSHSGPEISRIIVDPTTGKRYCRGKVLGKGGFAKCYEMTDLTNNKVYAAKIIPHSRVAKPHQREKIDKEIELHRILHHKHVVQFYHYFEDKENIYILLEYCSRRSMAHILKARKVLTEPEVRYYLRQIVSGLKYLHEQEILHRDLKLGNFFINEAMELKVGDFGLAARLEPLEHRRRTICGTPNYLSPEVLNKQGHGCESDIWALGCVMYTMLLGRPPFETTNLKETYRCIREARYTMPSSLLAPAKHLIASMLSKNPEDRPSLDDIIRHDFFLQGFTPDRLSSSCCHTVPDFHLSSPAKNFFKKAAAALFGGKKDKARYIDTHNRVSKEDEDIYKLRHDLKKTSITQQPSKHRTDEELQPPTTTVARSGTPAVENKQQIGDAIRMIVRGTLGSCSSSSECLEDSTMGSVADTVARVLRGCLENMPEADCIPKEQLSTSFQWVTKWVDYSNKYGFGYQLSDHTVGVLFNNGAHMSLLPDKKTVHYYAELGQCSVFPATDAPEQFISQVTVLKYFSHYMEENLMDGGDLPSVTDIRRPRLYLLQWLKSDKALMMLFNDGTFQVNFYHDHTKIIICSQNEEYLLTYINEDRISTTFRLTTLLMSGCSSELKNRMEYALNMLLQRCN
Assay [6] deals with U2OS. Nature of the assay: Induction of apoptosis in human U2OS cells assessed as increase in caspase 3/7 activity after 24 hrs by caspase Glo assay. The class given is functional, cell-based. An outline of the steps: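 U2OS cells (DMEM, 10% FBS, 37 °C, 5% CO₂) plated at 1–3 × 10⁴ cells/well, left overnight, then exposed 24 h to increasing concentrations, with DMSO control. Caspase 3/7 activity read by Caspase-Glo luminescence; viability measured in parallel with Cell Titer Blue fluorescence.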

The subject of the next assay is MCF7. Nature of the assay: cells. The class given is functional. Particulars: Homo sapiens, MCF7, 72 h.
For the next assay, the system named is Raji. The experiment in a line: cells. The class given is functional. Particulars: Homo sapiens, 72 h.
Assay [7] in a line: cells. The class given is functional, U-87MG ATCC. Conditions: Homo sapiens, U-87 MG, 72 h.
Assay [8] can be described thus: cells. The class given is functional. Conditions: Homo sapiens, Granta-519, 72 h.
A further assay concerns K562. The experiment in a line: cells. Conditions: Homo sapiens, K562, 72 h. The class given is functional, cell-based.
The subject of the next assay is NCI-H1975. The experiment in a line: cells. The class given is functional. Conditions: Homo sapiens, NCI-H1975, 72 h.
The nature of assay [9]: cells. The class given is functional, cell-based. Particulars: Homo sapiens, DU-145, 72 h.
Assay [10] can be described thus: cells. Particulars: Homo sapiens, SK-OV-3, 72 h. The class given is functional.
Assay [11] in a line: cells. The class given is functional. Particulars: Homo sapiens, BT-474, 72 h.
Another assay has as its system HeLa. Nature of the assay: cells. The class given is functional. Particulars: Homo sapiens, 72 h.
Assay [12] has as its target T1, Tubulin (Bos taurus). Nature of the assay: Inhibition of bovine MAP rich tubulin polymerization at 1 uM measured every 2 mins for 30 mins by UV-visible spectrophotometric analysis. The class given is protein assay. Summed up:
as §1

Assay [13] has as its target T2, Serine/threonine-protein kinase PLK2.
Target sequence in this assay (Q9NYY3 whole entry, looked up): as the sequence (Q9NYY3 whole entry) above

As usually defined, the GI50 is the concentration giving 50% growth inhibition. Lower therefore signals greater sensitivity of the cells. For orientation: IC50 means the concentration at which inhibition is half-maximal. In the case of `Cn1c(=O)c(S(=O)(=O)c2ccc(F)cc2)cc2cnc(Nc3ccc4[nH]ccc4c3)nc21`, the inhibition entry on Tubulin (Bos taurus) [1] is “Active”. Also, the GI50 in the assay “cells [2]” stood at 75 nM; in the assay with U2OS [3], 55 nM; in the assay “cells [4]”, 200 nM; in the assay with SK-MEL-28, 300 nM; in the assay with A549, 200 nM; in the assay on MCF7, 250 nM. Besides, the GI50 is 100 nM with Raji; 400 nM in “cells [7]”; 60 nM in “cells [8]”; 100 nM in the assay on NCI-H1975; 200 nM in “cells [10]”; 200 nM in “cells [11]”. The GI50 with HeLa was found to be 75 nM. Further, the results for the IC50 (in [5]; in the assay with K562; in “cells [9]”) were 1070 nM, 200 nM and 300 nM, respectively. For the same molecule, in the assay with U2OS [6], the Activity entry is “Dose-dependent effect”.

In the case of `Cn1c(=O)c(S(=O)(=O)c2ccccc2)cc2cnc(Nc3ccc4[nH]ccc4c3)nc21`, the values for the IC50 (in [5]; with K562; in the assay “cells [9]”) were 1230 nM, 1000 nM and 5000 nM, respectively.

In the case of `CC[C@]1(O)C[C@H]2CN(CCc3c([nH]c4ccccc34)[C@@](C(=O)OC)(c3cc4c(cc3OC)N(C=O)[C@H]3[C@@](O)(C(=O)OC)[C@H](OC(C)=O)[C@]5(CC)C=CCN6CC[C@]43[C@@H]65)C2)C1`, at Tubulin (Bos taurus) [12], the inhibition entry is “Active”.

As usually defined, the ΔTm is the shift of the melting midpoint relative to a reference. Regarding `CC[C@@H]1C(=O)N(C)c2cnc(Nc3ccc(C(=O)NC4CCN(C)CC4)cc3OC)nc2N1C1CCCC1`, the ΔTm in assay [13] was 12.3 °C.

As to `Cn1c(=O)c(S(=O)(=O)c2ccc(OC(=O)CCCCC3SCC4NC(=O)NC43)cc2)cc2cnc(Nc3ccc4[nH]ccc4c3)nc21` (stereo not given), the inhibition entry at Tubulin (Bos taurus) [1] was “Active”. In addition, the GI50 was found to be 100 nM in the assay “cells [2]”; 350 nM with U2OS [3]; 500 nM in “cells [4]”; 500 nM with SK-MEL-28; 2500 nM in the assay on A549; 500 nM in the assay with MCF7. Moreover, the GI50 in the assay on Raji turned out to be 400 nM; in “cells [7]” it was 1000 nM; in “cells [8]” it was 500 nM; with NCI-H1975, 750 nM; in the assay “cells [10]” it was 400 nM; in “cells [11]”, 250 nM. Moreover, growth with HeLa was halved (GI50) at 500 nM. For the same molecule, the results for the IC50 in the assay with K562 and in “cells [9]” were 600 nM and 150 nM, respectively.

In the case of `Cn1c(=O)c(S(=O)(=O)c2ccc(F)cc2)cc2cnc(Nc3cccc4[nH]ccc34)nc21`, the IC50 in assay [5] worked out at 6080 nM; in the assay on K562, 750 nM; in the assay “cells [9]”, 750 nM.

Consider `Cn1c(=O)c(S(=O)(=O)c2ccc(F)cc2)cc2cnc(Nc3ccc4[nH]cnc4c3)nc21`, for which the IC50 in the assay on K562 and in the assay “cells [9]” was 10000 nM in each case.

Consider `Cc1cc2cc(Nc3ncc4cc(S(=O)(=O)c5ccc(F)cc5F)c(=O)n(C)c4n3)ccc2[nH]1`, for which the IC50 in the assay on K562 and in the assay “cells [9]” was 750 nM each time.

Take `Cn1c(=O)c(S(=O)(=O)c2ccc(F)cc2F)cc2cnc(Nc3cccc4[nH]ccc34)nc21`: the 50% inhibitory concentration (IC50) is 1500 nM in the assay on K562 and 750 nM in “cells [9]”.

As to `O=c1c(S(=O)(=O)c2ccc(F)cc2F)cc2cnc(Nc3ccc4[nH]ccc4c3)nc2n1C1CCCCC1`, the IC50 with K562 and in “cells [9]” was 10000 nM throughout.

As to `Cn1c(=O)c(C(=O)Nc2ccc(F)cc2)cc2cnc(Nc3ccc4[nH]ccc4c3)nc21`, the IC50 with K562 and in the assay “cells [9]” was 5000 nM in each case.

`Cc1ccc(S(=O)(=O)c2cc3cnc(Nc4cnc5[nH]ccc5c4)nc3n(C)c2=O)cc1`: the IC50 stood at 15000 nM in the assay on K562 and 25000 nM in “cells [9]”.

For the molecule `COc1ccc(S(=O)(=O)c2cc3cnc(Nc4cccc5[nH]ccc45)nc3n(C)c2=O)cc1`, the IC50 in the assay with K562 and in “cells [9]” was 5000 nM each time.

Take `Cn1c(=O)c(S(=O)(=O)c2ccc(F)cc2F)cc2cnc(NCc3ccc4[nH]ccc4c3)nc21`: the values for the IC50 in the assay on K562 and in “cells [9]” were 75000 nM and 100000 nM, respectively.

Regarding `COc1ccc(S(=O)(=O)c2cc3cnc(Nc4ccc5[nH]ccc5c4)nc3n(C)c2=O)cc1`, the results for the IC50 (in assay [5]; in the assay with K562; in the assay “cells [9]”) were 350 nM, 300 nM and 500 nM, respectively.

`Cn1c(=O)c(S(=O)(=O)c2ccc(Br)cc2)cc2cnc(Nc3ccc4[nH]ccc4c3)nc21`: the IC50 in the assay with K562 and in the assay “cells [9]” was 5000 nM in each case.

In the case of `Cn1c(=O)c(S(=O)(=O)c2ccc(F)cc2F)cc2cnc(Nc3ccccn3)nc21`, the results for the IC50 in the assay on K562 and in “cells [9]” were 35000 nM and 75000 nM, respectively.

Regarding `Cn1c(=O)c(S(=O)(=O)c2ccc([N+](=O)[O-])cc2F)cc2cnc(Nc3ccc4[nH]ccc4c3)nc21`, the IC50 was found to be 200 nM with K562 and 400 nM in the assay “cells [9]”.

On to `Cn1c(=O)c(S(=O)(=O)c2ccc(F)cc2[N+](=O)[O-])cc2cnc(Nc3ccc4[nH]ccc4c3)nc21`, for which the IC50 in the assay on K562 stood at 900 nM; in the assay “cells [9]”, 1500 nM.

Turning to `Cn1c(=O)c(S(=O)(=O)c2ccccc2)cc2cnc(Nc3cnc4[nH]ccc4c3)nc21`, the values for the IC50 with K562 and in the assay “cells [9]” were 5000 nM and 1000 nM, respectively.

Turning to `Cc1ccc(S(=O)(=O)c2cc3cnc(Nc4cccc5cccnc45)nc3n(C)c2=O)cc1`, the IC50 in the assay on K562 and in the assay “cells [9]” was 10000 nM throughout.

As for `Cn1c(=O)c(S(=O)(=O)c2ccc(F)cc2N)cc2cnc(Nc3ccc4[nH]ccc4c3)nc21`, the IC50 with K562 amounted to 2000 nM; in “cells [9]”, 3000 nM.

Consider `Cn1c(=O)c(S(=O)(=O)Nc2ccc(F)cc2F)cc2cnc(Nc3ccc4[nH]ccc4c3)nc21`, for which the IC50 in the assay on K562 and in the assay “cells [9]” was 5000 nM each time.

For `Cn1c(=O)c(S(=O)(=O)c2ccc(Cl)cc2)cc2cnc(Nc3ccc4[nH]ccc4c3)nc21`, the IC50 in the assay with K562 is 100 nM; in the assay “cells [9]” it was 250 nM.

`Cn1c(=O)c(S(=O)(=O)c2ccc(Cl)cc2)cc2cnc(Nc3cccc4[nH]ccc34)nc21`: the IC50 in the assay with K562 and in the assay “cells [9]” was 5000 nM each time.

Regarding `Cn1c(=O)c(S(=O)(=O)c2ccc(O)cc2)cc2cnc(Nc3ccc4[nH]ccc4c3)nc21`, the inhibition entry on Tubulin (Bos taurus) [1] is “Active”. The GI50 in the assay “cells [2]” was found to be 100 nM; in the assay with U2OS [3], 350 nM; in the assay “cells [4]”, 250 nM; in the assay on SK-MEL-28, 500 nM; with A549 it was 750 nM; in the assay on MCF7 it was 500 nM. In addition, the GI50 in the assay with Raji turned out to be 500 nM; in the assay “cells [7]”, 1000 nM; in the assay “cells [8]” it was 250 nM; in the assay with NCI-H1975, 750 nM; in “cells [10]”, 750 nM; in “cells [11]” it was 200 nM. The GI50 in the assay on HeLa came out at 750 nM. The IC50 is 470 nM in assay [5], 100 nM in the assay on K562 and 250 nM in the assay “cells [9]”.

In the case of `O=c1c(S(=O)(=O)c2ccc(F)cc2F)cc2cnc(Nc3ccc4[nH]ccc4c3)nc2n1CC1CC1`, the IC50 in the assay on K562 and in “cells [9]” was 1000 nM in each case.
